# Screens as filed in PubChem BioAssay.
# Shown are actives, neighbours in structure and some others; about 3.5% of the full set was active somewhere.
# MrgX1 agonist: agonists of human MrgX1 receptor | Q96LB2 | MrgX1-HEK293 cells, Fluo-4 calcium fluorescence, agonist mode; stronger effect = higher value | B-score at 10 µM | hit rate 0.44% among 310,000 | AID 588627;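 active = calcium response B-score plate-corrected fluorescence ratio at least 3 library SD, with starting fluorescence B-score inside 5 SD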
# Target sequence (Q96LB2 whole entry, looked up): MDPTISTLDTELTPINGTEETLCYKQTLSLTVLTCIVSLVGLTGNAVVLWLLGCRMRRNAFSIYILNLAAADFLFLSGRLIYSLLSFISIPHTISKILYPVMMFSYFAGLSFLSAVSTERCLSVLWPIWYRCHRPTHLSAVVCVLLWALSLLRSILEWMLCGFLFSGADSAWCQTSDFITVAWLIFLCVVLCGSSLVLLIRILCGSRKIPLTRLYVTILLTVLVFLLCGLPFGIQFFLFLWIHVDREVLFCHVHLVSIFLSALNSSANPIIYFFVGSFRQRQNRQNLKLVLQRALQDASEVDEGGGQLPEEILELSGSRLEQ
#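 Material: HEK293 cells stably expressing human MrgX1 receptor | Quantity: 15,000 cells per well | Times: Cells plated overnight, dye loaded 0.5 h 37 °C, 0.5 h room temperature | Measured by: Kinetic Fluo-4 NW fluorescence of intracellular calcium | Control set: Positive and negative controls per plate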
# RGS4 act: RGS4 potentiation or activation. HEK293 M3R/inducible RGS4, carbachol calcium flux Fluo4; stronger effect = lower value. B-score at 10 µM. hit rate 0.92% among 310,000. AID 463111;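 active = B-score of the integrated calcium signal more than 4 SD below the library mean, with starting fluorescence not abnormally high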;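 note: negative B-score means reduced calcium response which marks RGS4 activation or potentiation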
#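 Assay system: HEK293 FlpIn-TREx cells, stable M3R, doxycycline-inducible RGS4 / Probe or stimulus: carbachol, ECmax concentration / Times: overnight RGS4 induction, 30 min dye load 37 °C, 20 min compound RT / Signal: kinetic calcium fluorescence imaging with Fluo4-AM dye, 2 µM / Measure: Agonist-evoked peak-minus-minimum fluorescence over baseline, integrated ratio, B score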
# MrgX1 antagonist: blocks BAM8-22 activation of human MrgX1 receptor; MRGX1-HEK293 calcium flux, Fluo-4, BAM8-22 antagonism; stronger effect = lower value; hit rate 1.3% among 310,000; Q96LB2; B-score at 10 µM;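 active = calcium-response B-score plate-corrected more than 3 library SD below zero, starting fluorescence within 5 deviations, no agonist response on first addition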;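 note: peak minus trough fluorescence over baseline after final BAM8-22 challenge near maximal dose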
# RGS4 inh: human RGS4 inhibition. AID 463165. B-score at 10 µM. P49798. HEK293 M3R/RGS4 inducible, Fluo-4 calcium flux; stronger effect = higher value; triggered by carbachol at its EC20. hit rate 0.45% among 310,000;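 active = B-score, a plate-corrected calcium signal, over three deviations above library mean, with baseline fluorescence within five deviations of library mean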;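 note: RGS4 expression induced by doxycycline in cells with stable M3 receptor; B-score is computed from the integrated fluorescence ratio over baseline after carbachol; higher B-score means a larger calcium signal and so more RGS4 inhibition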
# Target sequence (P49798 whole entry, looked up): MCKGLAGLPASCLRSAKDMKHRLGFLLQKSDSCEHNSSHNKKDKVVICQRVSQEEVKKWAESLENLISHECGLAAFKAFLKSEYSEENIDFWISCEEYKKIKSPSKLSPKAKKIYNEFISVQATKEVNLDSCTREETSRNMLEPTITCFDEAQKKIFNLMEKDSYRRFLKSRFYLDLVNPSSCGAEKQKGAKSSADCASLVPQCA
# MrgX1 allo act: human MrgX1 positive allosteric modulation, primary screen. hit rate 0.63% among 310,000. Q96LB2. MrgX1-HEK293, Fluo-4 calcium flux, FDSS; stronger effect = higher value. B-score at 10 µM;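 active = plate-corrected calcium response at least 3 library SD above typical, normal starting fluorescence, not activating the receptor alone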;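 note: compound read alongside a low EC10 to EC30 dose of BAM8-22 agonist; peak minus trough fluorescence over baseline measured at the second addition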
# RGS4 inh valid: validation of RGS4 inhibitors | shares compounds with RGS4 inh | AID 492999 | calcium response, % at 10 µM | HEK293 M3R/RGS4, carbachol calcium Fluo-4 fluorescence; carbachol added at its EC20; 0 = buffer wells, 100 = carbachol control | hit rate 65% among 1,700;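 active = duplicate-averaged calcium response above the buffer-only control mean plus 5 SD of those controls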;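 note: integrated fluorescence ratio F max minus min over baseline F0; higher response in RGS4-induced cells means RGS4 inhibition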
# M3R Ca ctr: non-induced cell nonspecific activity of RGS4 inhibitors. shares compounds with RGS4 inh. AID 493000. activity (percent), % at 10 µM. HEK293 M3R non-induced, carbachol calcium Fluo-4; submaximal (EC20) carbachol stimulus; buffer wells 0%, carbachol control wells 100%. hit rate 20% among 1,900; call rule not given here;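 note: RGS4 induction absent so cells express M3R without RGS4; higher means more calcium signal and flags a non-specific hit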
# M3R basal Ca ctr: signal in non-induced cells without carbachol, RGS4 inhibitor counter-screen; AID 493001; hit rate 22% among 1,900; shares compounds with RGS4 inh; HEK293 M3R/RGS4 non-induced, Fluo-4 calcium, no carbachol; normalised: buffer wells 0%, carbachol wells 100%; calcium response (agonist-mode artifact), % at 10 µM;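 active = duplicate-averaged calcium rise in uninduced cells above buffer wells' mean plus 5 SD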
# Active calls of the source: *; i = inactive; x = no result given.
SMILES,MrgX1 agonist,RGS4 act,MrgX1 antagonist,RGS4 inh,MrgX1 allo act,RGS4 inh valid,M3R Ca ctr,M3R basal Ca ctr
CC1CCN(c2c(NCC3CCC(C(=O)NCc4ccccc4)CC3)c(=O)c2=O)CC1 (stereo not given),i,i,i,i,i,x,i,i
CCSc1nc2ccccc2n1CCOc1ccccc1,i,i,i,i,i,x,x,x
COc1ccc(NC(=O)CN(C)C(=O)c2ccc3c(c2)S(=O)(=O)N=C2CCCCCN23)cc1,i,i,i,i,i,x,x,x
CC(Nc1nc(-c2ccc(F)cc2)cs1)c1nc2cc(Cl)c(N3CCCCC3)cc2n1CCOCCO (stereo not given),i,i,i,i,i,i,i,i
O=C1N[C@@H](Cc2ccccc2)C(=O)N2[C@H]1C[C@]1(Br)c3ccccc3N(S(=O)(=O)c3ccc(F)cc3)[C@H]21,i,i,i,i,i,x,x,x
O=C(COC(=O)c1ccc(S(=O)(=O)NCc2ccco2)cc1)Nc1ncc(Cl)cc1Cl,i,i,i,i,i,x,x,x
CCOC(=O)N1CCc2c(sc3c2C(=O)NC(c2ccccc2)N3)C1 (stereo not given),i,i,i,i,i,x,x,x
CC(C)(C)c1ccc(/C=C(\c2nc3ccccc3[nH]2)S(=O)(=O)c2ccccc2)cc1,i,i,i,i,i,i,i,i
COc1ccc(N2CCN(C(=O)Cc3csc(NC(=O)Nc4ccccc4OC)n3)CC2)cc1,i,i,i,i,i,x,x,x
CN1CCc2c(sc(NC(=O)c3cc(Cl)sc3Cl)c2C(N)=O)C1,i,i,i,i,i,x,x,x
COc1ccc(C(C[N+](=O)[O-])c2c(C)[nH]n(-c3ccccc3)c2=O)cc1 (stereo not given),39.9*,i,i,28.5*,i,54.0%*,84.5%*,21.0%*
COc1ccccc1CN(Cc1cc2cc3c(cc2[nH]c1=O)OCCO3)Cc1nnnn1Cc1ccco1,i,i,i,18.6*,i,7.5%*,i,11.5%*
CC(=O)N(C1CC(C)C(C#N)(C#N)C1(C#N)C#N)N(C)C (stereo not given),i,i,i,28.4*,i,61.5%*,i,9.0%*
C=CCN1C(=O)/C(=C/c2ccc(-c3ccc(F)cc3)o2)SC1=S,i,i,-5.6*,14.3*,i,33.5%*,i,59.5%*
Cc1cc(C(=O)NCCCN2CCCC2=O)cs1,i,i,i,i,i,x,x,x
COCCNC(=S)N/N=C(\C)c1ccccc1OC,i,i,i,5.69*,i,39.5%*,i,i
Cc1ccc(C(=O)/C=C/c2ccc3ncccc3c2)cc1,i,i,i,7.81*,i,22.0%*,36.5%*,i
O=[N+]([O-])c1c(Nc2ccccn2)cc(Cl)c2nonc12,i,i,-4.73*,10.4*,i,54.5%*,i,8.0%*
OCc1cc(-c2ccc(Cl)c(Cl)c2)on1,i,i,i,i,i,x,x,x
O=C(O)c1ccc(N2CCc3ccccc32)c([N+](=O)[O-])c1,i,i,i,i,i,x,x,x
O=c1[nH]c2cc3c(cc2cc1CN(Cc1cccnc1)Cc1nnnn1Cc1ccco1)OCCO3,i,i,i,i,i,i,i,i
C=CCOc1ccc(/C=C2/C(=O)ON=C2C)cc1OC,i,i,i,9.41*,i,17.5%*,i,16.5%*
Cc1nccn1-c1c([N+](=O)[O-])c(=O)n(C)c2ccccc12,i,i,i,i,i,x,x,x
CC(=O)Nc1cccc(C(=O)/C=C/c2ccc(Br)cc2)c1,i,i,i,7.22*,i,i,i,i
COc1ccccc1NS(=O)(=O)c1cc(C(=O)NCc2ccncc2)ccc1C,i,i,i,i,i,x,x,x
SMILES,MrgX1 agonist,RGS4 act,MrgX1 antagonist,RGS4 inh,MrgX1 allo act,RGS4 inh valid,M3R Ca ctr,M3R basal Ca ctr
COc1cc(CCC(=O)N2CCN(c3ccccc3)CC2)cc(OC)c1OC,i,i,i,i,i,x,x,x
Cc1ccc(S(=O)(=O)N2CCc3ccccc3C2)cc1,i,i,i,i,i,x,x,x
CC(=O)c1c[nH]c(C(=O)NCc2ccccc2Cl)c1,i,i,i,5.22*,i,i,i,i
COCCN(C(=O)COC(=O)CCOc1cccc(C)c1)c1c(N)n(Cc2ccccc2)c(=O)[nH]c1=O,i,i,i,i,i,x,x,x
Cc1ccc(NC(=O)OCc2cc(-c3ccccc3)on2)cc1,i,i,i,i,i,i,i,i
CCOC(=O)/C(C#N)=C/c1cn(CCC(=O)O)nc1-c1cccc(Cl)c1,i,i,i,4.74*,i,i,i,i
CC(NC(=O)Cn1cccc1)c1ccccc1 (stereo not given),i,i,i,i,i,x,x,x
O=C(O)C(c1ccccc1)N1C(=O)/C(=C\c2ccc(-c3ccc(Br)cc3)o2)SC1=S (stereo not given),x,-7.76*,x,9.56*,x,9.0%*,i,234.0%*
COc1ccc(C(=O)c2sc(Nc3ccccc3)nc2N)cc1,i,i,i,i,i,i,i,i
Cc1ccccc1C1CC(c2ccccc2OC(F)F)Nc2ncnn21 (stereo not given),i,i,i,5.26*,i,11.0%*,i,i
O=C(COn1nnc2ccccc21)N1CCN(Cc2ccccc2)CC1,i,i,i,i,i,x,x,x
Cc1ccc(OCC(=O)Nc2cccc(S(=O)(=O)N3CCCCCC3)c2)cc1C,i,i,i,i,i,x,x,x
CC(=O)CCS(=O)(=O)c1ccc(Oc2ccc(S(=O)(=O)CCC(C)=O)cc2)cc1,i,i,i,5.15*,i,22.5%*,i,i
COc1cccc(Sc2cc(N3CCOCC3)nc(-c3ccccc3)n2)c1,i,i,i,8.75*,i,34.5%*,i,i
